Data from ChEMBL document CHEMBL1268838, “The synthesis and biologic evaluation of anti-platelet and cytotoxic β-nitrostyrenes” (Bioorg Med Chem, 2010).

How the values were obtained:
[1] = Antiaggregatory activity in human platelets assessed as inhibition of collagen-induced platelet aggregation preincubated for 3 mins before collagen challenge by turbidimetry analysis; format: functional, cell-based
Outline: (§1)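 Washed platelets from ACD-anticoagulated blood of drug-free healthy volunteers, resuspended at 3 × 10⁸/ml in Tyrode's solution with Ca²⁺ 2 mM, glucose 11.1 mM and BSA 3.5 mg/ml. Platelets were stirred at 1200 rpm and 37 °C for 3 min with DMSO (0.5%, vehicle) or compound, then the inducer was added. Aggregation was read by light-transmission aggregometry. IC50 is the mean of two independent experiments (TPA lines n = 3).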

MDA-MB-231 [2] = assay: Cytotoxicity against human MDA-MB-231 cells at 20 uM after 72 hrs by MTT assay; format: functional; conditions: MDA-MB-231, 72 h
HBL-100 [3] = assay: Cytotoxicity against human HBL100 cells after 72 hrs by MTT assay; format: functional, cell-based; conditions: HBL-100, 72 h
Outline: (§2)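 MDA-MB-231 breast cancer or HBL-100 non-malignant breast epithelial cells: freshly trypsinized cells seeded at 8000 per well, with compound added from DMSO-diluted stock. After 72 h, attached cells were given MTT (0.5 mg/mL, 1 h) and solubilized in DMSO.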

MDA-MB-231 [4] = assay: Cytotoxicity against human MDA-MB-231 cells after 72 hrs by MTT assay; format: functional, cell-based; conditions: MDA-MB-231, 72 h; outline: as §2
HBL-100 [5] = assay: Cytotoxicity against human HBL100 cells at 20 uM after 72 hrs by MTT assay; format: functional; conditions: HBL-100, 72 h
[6] = Antiaggregatory activity in human platelets assessed as inhibition of thrombin-induced platelet aggregation preincubated for 3 mins before thrombin challenge by turbidimetry analysis; format: functional, cell-based; outline: as §1

| Structure (SMILES) | IC50 [1] | inhibition at 20 µM (MDA-MB-231 [2]) | IC50 (HBL-100 [3]) | IC50 (MDA-MB-231 [4]) | inhibition at 20 µM (HBL-100 [5]) | IC50 [6] |
| --- | --- | --- | --- | --- | --- | --- |
| CCOc1cc(/C=C/[N+](=O)[O-])ccc1O | 16.2 µM | 34.4% | > 20 µM | > 20 µM | 35.2% | 78.1 µM |
| O=[N+]([O-])/C(O)=C/c1ccccc1 | 7.8 µM | 21.2% | > 20 µM | 13.9 µM | 34.9% | 35.5 µM |
| O=[N+]([O-])C(=Cc1ccccc1)[N+](=O)[O-] | 3 µM | – | > 20 µM | 9.9 µM | 34.2% | 5.7 µM |
| COc1cc(/C=C/[N+](=O)[O-])ccc1OC(=O)c1cc(F)c(F)c(F)c1 | 0.9 µM | – | > 20 µM | 12.4 µM | 16.6% | 1.4 µM |
| COc1cc(/C=C/[N+](=O)[O-])ccc1OC(=O)c1cc(OC)c(OC)c(OC)c1 | 1.1 µM | – | > 20 µM | 13.9 µM | 47.4% | 1.1 µM |
| CCOc1cc(/C=C/[N+](=O)[O-])ccc1OC(=O)c1ccccc1 | 1 µM | – | 11.6 µM | 15.3 µM | – | 1.2 µM |
| COc1ccc(/C=C/[N+](=O)[O-])cc1OC(=O)c1ccccc1 | 0.8 µM | – | < 10 µM | 7.7 µM | 79.8% | 1.9 µM |
| CCOc1cc(/C=C(\C)[N+](=O)[O-])ccc1OC(=O)c1ccccc1 | 1.1 µM | – | 14.6 µM | 12.1 µM | – | 0.8 µM |
| COc1ccc(/C=C(\C)[N+](=O)[O-])cc1OC(=O)c1ccccc1 | 1 µM | – | 7.3 µM | 6.6 µM | – | 2.9 µM |
| COc1cc(/C=C/[N+](=O)[O-])ccc1OC(=O)c1ccccc1Cl | 0.6 µM | 7% | > 20 µM | > 20 µM | 8.2% | 1 µM |
| COc1cc(/C=C/[N+](=O)[O-])ccc1OC(=O)c1ccccc1C(F)(F)F | 1.3 µM | 20.4% | > 20 µM | > 20 µM | 2.4% | 2.5 µM |
| COc1cc(/C=C/[N+](=O)[O-])ccc1OC(=O)c1ccccc1C | 1.2 µM | 36.3% | > 20 µM | > 20 µM | 1.8% | 1.5 µM |
| COc1cc(/C=C/[N+](=O)[O-])ccc1OC(=O)c1ccccc1OC | 0.8 µM | – | > 10 µM | 19.4 µM | 8.8% | 2.1 µM |
| COc1cc(/C=C/[N+](=O)[O-])ccc1OC(=O)c1cccc(F)c1 | 1.4 µM | 44.9% | > 20 µM | > 20 µM | 38.2% | 2.6 µM |
| COc1cc(/C=C/[N+](=O)[O-])ccc1OC(=O)c1cccc(Cl)c1 | 0.5 µM | – | > 20 µM | 18.9 µM | 23.2% | 1.2 µM |
| COc1cc(/C=C/[N+](=O)[O-])ccc1OC(=O)c1cccc(Br)c1 | 0.9 µM | 19.1% | > 20 µM | > 20 µM | 18.2% | 1.3 µM |
| COc1cc(/C=C/[N+](=O)[O-])ccc1OC(=O)c1cccc(C)c1 | 0.9 µM | – | 4.1 µM | 13.4 µM | – | 1.7 µM |
| COc1cccc(C(=O)Oc2ccc(/C=C/[N+](=O)[O-])cc2OC)c1 | 0.7 µM | 28.9% | 12.1 µM | > 20 µM | – | 2.9 µM |

| Structure (SMILES) | IC50 [1] | inhibition at 20 µM (MDA-MB-231 [2]) | IC50 (HBL-100 [3]) | IC50 (MDA-MB-231 [4]) | inhibition at 20 µM (HBL-100 [5]) | IC50 [6] |
| --- | --- | --- | --- | --- | --- | --- |
| COc1cc(/C=C/[N+](=O)[O-])ccc1OC(=O)c1ccc(F)cc1 | 0.8 µM | – | > 20 µM | 9.8 µM | 25.1% | 0.9 µM |
| COc1cc(/C=C/[N+](=O)[O-])ccc1OC(=O)c1ccc(Cl)cc1 | 0.7 µM | 33.2% | > 20 µM | > 20 µM | 7.3% | 1.5 µM |
| COc1cc(/C=C/[N+](=O)[O-])ccc1OC(=O)c1ccc(Br)cc1 | 0.6 µM | 9.1% | > 20 µM | > 20 µM | 6.3% | 1.2 µM |
| COc1cc(/C=C/[N+](=O)[O-])ccc1OC(=O)c1ccc(C(F)(F)F)cc1 | 8.3 µM | -4.9% | > 20 µM | > 20 µM | -7.3% | 6.2 µM |
| COc1ccc(C(=O)Oc2ccc(/C=C/[N+](=O)[O-])cc2OC)cc1 | 0.8 µM | – | > 20 µM | 18.1 µM | 22.7% | 3.5 µM |
| COc1cc(/C=C/[N+](=O)[O-])ccc1OC(=O)c1ccc(F)c(F)c1 | 1.1 µM | 22.1% | > 20 µM | > 20 µM | 0.5% | 2.9 µM |
| COc1cc(/C=C/[N+](=O)[O-])ccc1OC(=O)c1cc(F)cc(F)c1 | 1.4 µM | 24.7% | > 20 µM | > 20 µM | 19% | 3.4 µM |
| COc1cc(/C=C/[N+](=O)[O-])ccc1OC(=O)c1ccc(Cl)cc1Cl | 0.7 µM | -0.1% | > 20 µM | > 20 µM | 9.9% | 0.7 µM |
| Cc1ccc(/C=C/[N+](=O)[O-])cc1 | 5.9 µM | – | 15 µM | > 20 µM | – | 8.9 µM |
| O=[N+]([O-])/C=C/c1ccc(Cl)cc1 | 3.5 µM | 36.6% | 15.7 µM | > 20 µM | – | 7.5 µM |
| COc1ccc(/C=C/[N+](=O)[O-])cc1 | 3.5 µM | – | 13 µM | 16.3 µM | – | 12.1 µM |
| O=[N+]([O-])/C=C/c1ccc(O)cc1 | 18.4 µM | 38.3% | 16.3 µM | > 20 µM | – | 45.1 µM |
| COc1cc(/C=C/[N+](=O)[O-])ccc1O | 16.4 µM | – | – | – | – | 66.5 µM |
| COc1cc(/C=C/[N+](=O)[O-])ccc1OC(=O)c1ccccc1 | 1.1 µM | – | > 20 µM | 13.1 µM | 0% | 2.7 µM |
| COc1ccc(/C=C/[N+](=O)[O-])cc1O | 7.2 µM | – | 12.8 µM | 18.9 µM | – | 28.5 µM |
| COc1ccc(/C=C/[N+](=O)[O-])cc1OC | 7.6 µM | – | – | – | – | 12.8 µM |
| O=[N+]([O-])/C=C/c1ccc2c(c1)OCO2 | 7.2 µM | – | > 20 µM | 14 µM | 39.2% | 14 µM |
| O=[N+]([O-])/C=C/c1ccccc1 [(2-NITROVINYL)BENZENE] | 4.9 µM | – | – | – | – | 17.8 µM |
